The source of these data is PMC4233149 (Clinical cancer research : an official journal of the …, 2014).

A short description of one data set: Solubility. In kind it is physicochemical. The conditions noted are these: across physiological pH ranges.
For data set [1] the following is noted: observed in the earlier QOD dose-escalation study; cited from earlier work.
A further data set concerns advanced solid tumors. Nature of the data set: Multiparametric functional MRI. In kind it is in vivo, human. The conditions noted are these: 60mg QOD, one patient with ADC response. The method in brief:
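Oral dosing at 60mg QOD to fasted patients in 28-day cycles. Imaging on a 1.5T MR system used DCE-MRI, DWI, 1H-MRS and ISW-MRI. Median Ktrans, ADC, tCho/water ratio and R2* were analysed. Four scans per patient: two pre-treatment (reproducibility cohort), then cycle 1 day 7±1 and day 21±4.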

For data set [2] the following is noted: alternate days (QOD), previously established; cited from earlier work.

Take `NC1(c2ccc(-c3nc4ccn5c(=O)[nH]nc5c4cc3-c3ccccc3)cc2)CCC1` [MK-2206]: in the data set “Solubility”, the solubility entry was “relatively low solubility”. Moreover, the half-life (in general, the time in which the quantity being followed falls by half) in data set [1] was 60 to 80 h. Moreover, the “reduction in K^trans” value in the data set with advanced solid tumors came out at 20%. Further, the “maximum tolerated dose (MTD)” value in data set [2] is given as 60 mg.
